# Rows were chosen to be rich in hits. Some 4.1% of all compounds tested hit in one or more screens of this group.
# RGS4 block – RGS4 inhibitors, primary screen, cell-based, HEK293 M3R inducible RGS4, calcium flux; Regulator of G-protein signaling 4 (Homo sapiens), P49798; Fluo-4 calcium flux; hits give high values; triggered by carbachol at its EC20; B-score at 10 µM; hit rate 0.45% among 310,000; AID 463165, 2010;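 active means B-score, a plate-corrected calcium signal, over three deviations above library mean, with baseline fluorescence within five deviations of library mean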;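 further: RGS4 expression induced by doxycycline in cells with stable M3 receptor; B-score is computed from the integrated fluorescence ratio over baseline after carbachol; higher B-score means a larger calcium signal and so more RGS4 inhibition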
# Target sequence (P49798 whole entry, looked up): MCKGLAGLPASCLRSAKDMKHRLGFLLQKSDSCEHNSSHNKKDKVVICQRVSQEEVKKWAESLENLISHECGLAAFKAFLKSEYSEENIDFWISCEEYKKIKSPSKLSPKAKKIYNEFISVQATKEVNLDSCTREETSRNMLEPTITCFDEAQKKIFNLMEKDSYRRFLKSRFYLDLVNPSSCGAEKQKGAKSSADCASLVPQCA
# RGS4 act – RGS4 potentiators or activators, primary screen, cell-based, HEK293 M3R inducible RGS4, calcium flux | carbachol calcium flux Fluo4; hits give low values | B-score at 10 µM | AID 463111, 2010 | hit rate 0.92% among 310,000;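 active means B-score of the integrated calcium signal more than 4 SD below the library mean, with starting fluorescence not abnormally high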;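 further: negative B-score means reduced calcium response which marks RGS4 activation or potentiation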
#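 Detection: kinetic calcium fluorescence imaging with Fluo4-AM dye, 2 µM / Material: HEK293 cells with stable M3R and inducible RGS4 / Schedule: recording 10 s baseline at 1 Hz, 100 s post-agonist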
# MrgX1 ag – agonists of human MrgX1 receptor, primary screen, HEK293 cells, Fluo-4 calcium flux; Mas-related G-protein coupled receptor member X1 (Homo sapiens), Q96LB2; Fluo-4 calcium fluorescence, agonist mode; hits give high values; hit rate 0.44% among 310,000; B-score at 10 µM;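 active means calcium response B-score plate-corrected fluorescence ratio at least 3 library SD, with starting fluorescence B-score inside 5 SD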
#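 Material: HEK293 cells stably expressing human MrgX1 receptor | Quantity: 15,000 cells per well | Times: Cells plated overnight, dye loaded 0.5 h 37 °C, 0.5 h room temperature | Measured by: Kinetic Fluo-4 NW fluorescence of intracellular calcium | Control set: Positive and negative controls per plate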
# Kir21 block – inhibitors of mouse Kir2.1 inward-rectifier potassium channel. HEK293-Kir2.1, FluxOR thallium flux fluorescence; hits give low values. B-score at 10 µM. hit rate 0.85% among 310,000. Inward rectifier potassium channel 2 (Mus musculus), P35561;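 active means fluorescence ratio B-score at or below minus 3 SD of library scores, with starting-brightness B-score within 2 SD, cut at about -4.2 in these data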;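 further: channel flux triggered by added potassium and thallium sulfate stimulus; B-score of peak minus minimum fluorescence over baseline after thallium stimulus; more negative B-score means stronger Kir2.1 block with less thallium influx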
# Target sequence (P35561 whole entry, looked up): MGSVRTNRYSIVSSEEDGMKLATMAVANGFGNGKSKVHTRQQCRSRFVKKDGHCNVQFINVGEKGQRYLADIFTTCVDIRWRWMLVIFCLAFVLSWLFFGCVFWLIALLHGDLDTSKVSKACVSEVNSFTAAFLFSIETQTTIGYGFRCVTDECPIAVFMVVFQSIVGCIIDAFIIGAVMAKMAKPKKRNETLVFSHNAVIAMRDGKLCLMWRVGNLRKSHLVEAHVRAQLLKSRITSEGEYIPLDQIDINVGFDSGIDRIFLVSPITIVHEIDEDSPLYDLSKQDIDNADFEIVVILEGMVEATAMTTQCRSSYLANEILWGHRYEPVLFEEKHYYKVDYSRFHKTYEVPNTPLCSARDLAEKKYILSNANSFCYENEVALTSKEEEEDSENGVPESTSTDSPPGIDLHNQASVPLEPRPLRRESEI
# MrgX1 allo act – positive allosteric modulators of MrgX1, primary screen, HEK293 cells, Fluo-4 calcium flux; hit rate 0.63% among 310,000; FDSS; hits give high values; Mas-related G-protein coupled receptor member X1 (Homo sapiens), Q96LB2; AID 588675, 2011; B-score at 10 µM;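 active means plate-corrected calcium response at least 3 library SD above typical, normal starting fluorescence, not activating the receptor alone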;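 further: compound read alongside a low EC10 to EC30 dose of BAM8-22 agonist; peak minus trough fluorescence over baseline measured at the second addition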
# MrgX1 antag – antagonists of human MrgX1 receptor, primary screen, HEK293 cells, Fluo-4 calcium flux; BAM8-22 antagonism; hits give low values; AID 588676, 2011; Mas-related G-protein coupled receptor member X1 (Homo sapiens), Q96LB2; B-score at 10 µM; hit rate 1.3% among 310,000;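 active means calcium-response B-score plate-corrected more than 3 library SD below zero, starting fluorescence within 5 deviations, no agonist response on first addition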;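 further: peak minus trough fluorescence over baseline after final BAM8-22 challenge near maximal dose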
# RGS4 inh valid – enhanced carbachol calcium response, M3R/RGS4 cells, RGS4 inhibitor project, cell-based, validation screen, HEK293 M3R/RGS4, calcium flux; shares compounds with RGS4 block; carbachol calcium Fluo-4 fluorescence; carbachol added at its EC20; 0 = buffer wells, 100 = carbachol control; calcium response, % at 10 µM; hit rate 65% among 1,700; AID 492999, 2010;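 active means duplicate-averaged calcium response above the buffer-only control mean plus 5 SD of those controls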;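 further: integrated fluorescence ratio F max minus min over baseline F0; higher response in RGS4-induced cells means RGS4 inhibition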
# M3R Ca ctr – carbachol calcium response in non-induced M3R cells, confirmation, counter-screen for RGS4 inhibitor project, cell-based, HEK293 M3R | shares compounds with RGS4 block | hit rate 20% among 1,900 | activity (percent), % at 10 µM | carbachol calcium Fluo-4; submaximal (EC20) carbachol stimulus; buffer wells 0%, carbachol control wells 100%; call rule not given here;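 further: RGS4 induction absent so cells express M3R without RGS4; higher means more calcium signal and flags a non-specific hit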
# RGS4 inh ctr2 – second RGS4 inhibitor counter-screen in uninduced cells lacking carbachol. shares compounds with RGS4 block. HEK293 M3R/RGS4 non-induced, Fluo-4 calcium, no carbachol; normalised: buffer wells 0%, carbachol wells 100%. calcium response (agonist-mode artifact), % at 10 µM. hit rate 22% among 1,900. AID 493001;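 active means duplicate-averaged calcium rise in uninduced cells above buffer wells' mean plus 5 SD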
# Numbers without * were called inactive; i = inactive; . = not tested or not shown.
SMILES,RGS4 block,RGS4 act,MrgX1 ag,Kir21 block,MrgX1 allo act,MrgX1 antag,RGS4 inh valid,M3R Ca ctr,RGS4 inh ctr2
Cn1cccc1/C=C1\C(=O)NC(=O)N(Cc2ccccc2)C1=O,i,i,i,-0.47,i,i,.,.,.
CC12CN3CN(C1)CC(C)(C3)C2=NO,5.2*,i,i,0.93,i,i,i,i,i
COc1ccc(-n2c(O)c(/C=C3\C=Nc4ccc(Br)cc43)c(=O)[nH]c2=O)c(OC)c1,26.1*,i,i,-0.48,i,i,55.0%*,i,326.5%*
CSc1ncc(/C=C2/C(=O)NC(=O)N(c3ccc(C)cc3)C2=O)cn1,i,i,i,0.13,i,i,.,.,.
CCOC(=O)c1c(N)n(CCN2CCCCC2)c2nc3ccccc3nc12,i,i,i,0.17,i,i,.,.,.
CC1CC2(O)c3no[n+]([O-])c3CCC2N1O (stereo not given),i,i,i,0.7,i,i,.,.,.
O=C(N/N=C/c1c(O)n(CCc2ccccc2)c(=O)[nH]c1=O)c1ccccc1,i,i,i,0.68,i,-5.42*,i,i,7.5%*
CN1CCc2cc(O)cc3c2[C@H]1Cc1ccc(O)c(O)c1-3,7.31*,i,i,-1.57,i,i,30.5%*,i,i
C=CCNC(=S)/N=C/c1c(O)[nH]c(=O)[nH]c1=O,i,i,i,0.07,i,i,.,.,.
CC(C)CCOP(N)(=O)Oc1ccccc1Cl (stereo not given),i,i,i,-0.88,i,i,.,.,.
Cc1cccc(-n2c(O)c(/C=C3/C(c4ccccc4)=Nc4ccccc43)c(=O)[nH]c2=O)c1,i,i,47.1*,0.95,i,i,.,i,29.0%*
NC1=C([N+](=O)[O-])C(c2ccc3c(c2)OCO3)c2c(c3ccccc3oc2=O)O1 (stereo not given),i,i,i,-0.12,i,i,.,.,.
O=c1[nH]c(=O)n(CCC2=CCCCC2)c(O)c1/C=N/Nc1cccc2ccccc12,5.69*,i,i,1.07,i,i,9.0%*,i,i
CCCCn1c(C)c(C(=O)OCC)c2c(CN3CCOCC3)c(O)ccc21,i,i,i,-3.08,i,i,.,.,.
O=c1oc2ccccc2c(O)c1[C@H]1c2ccc(O)cc2Oc2c1c(=O)oc1ccccc21,11.2*,i,i,1.47,i,i,58.5%*,35.0%*,i
CC1CCCN(C(=O)CN2C3CCC2CC(O)(c2ccc(F)cc2)C3)C1 (stereo not given),i,i,i,-0.01,i,i,.,.,.
Cn1cccc1/C=C1/C(=O)NC(=O)N(Cc2ccccc2)C1=O,i,i,i,1.22,i,i,.,.,.
CN1C(=O)NC(=O)/C(=C/c2ccc([N+](=O)[O-])s2)C1=O,7.21*,i,i,-2.39,i,i,14.5%*,i,i
Cn1cccc1/C=C1/C(=O)NC(=S)N(Cc2ccc(F)cc2)C1=O,7.22*,i,i,-0.01,7.05*,i,i,i,i
CCNC(=O)C1OC(n2cnc3c(N)ncnc32)C(O)C1O (stereo not given),15.2*,i,30*,-0.14,i,i,48.5%*,71.5%*,i
COc1cc2c(cc1O)C[C@H]1c3c(cc(O)c(OC)c3-2)CCN1C,.,.,i,.,i,i,.,.,.
CCC(=NCCc1ccccc1)c1c(O)n(C)c(=O)n(C)c1=O,i,i,i,-0.03,i,i,.,.,.
Cc1cccc(OP(N)(N)=O)c1C,i,i,i,-0.53,i,i,.,.,.
CN1C(=O)/C(=C\c2ccc(Br)s2)C(=O)NC1=S,19.4*,i,i,-0.55,i,i,5.5%*,i,i
Cn1cccc1/C=C1/C(=O)NC(=O)N(Cc2ccc(F)cc2)C1=O,i,i,i,1.01,i,i,i,i,9.0%*
SMILES,RGS4 block,RGS4 act,MrgX1 ag,Kir21 block,MrgX1 allo act,MrgX1 antag,RGS4 inh valid,M3R Ca ctr,RGS4 inh ctr2
CCc1cc2c(s1)N(CC(=O)OC)C(=O)CN=C2c1ccccc1OC,i,i,i,-1.76,i,i,.,.,.
COc1ccc(OC)c(N2C(=O)NC(=O)/C(=C\c3ccc([N+](=O)[O-])s3)C2=O)c1,8.03*,i,i,0.97,i,i,18.5%*,i,i
Cc1ccc(N2C(=O)NC(=O)/C(=C/c3cnn(-c4ccc(C)cc4)c3)C2=O)cc1,4.76*,i,i,-0.07,i,i,10.0%*,i,i
O=C1NC(=O)N(c2ccc(Br)cc2)C(=O)/C1=C/c1ccsc1,i,i,i,-1.49,i,i,.,.,.
Cc1cccc(NP(=O)(Oc2ccccc2F)Oc2ccccc2F)c1C,4.88*,i,i,2.1,i,i,i,i,i
CCN(CC)c1ccc(/C=C2\C(=O)NC(=O)N(Cc3ccco3)C2=O)cc1,i,i,i,-1.6,i,i,.,.,.
NC(=S)/N=C/c1c(O)[nH]c(=O)[nH]c1=O,i,i,i,0.01,i,i,.,.,.
CCc1cc2c(s1)NC(=O)CN=C2c1cccs1,5.96*,i,i,-0.25,i,i,24.5%*,31.0%*,i
CCOC(=O)C1CCN(Cc2ccc(Cl)nc2)CC1,5.52*,i,i,0.81,i,i,9.5%*,30.0%*,i
CC1(C)C2([N+](=O)[O-])CN3CN(C2)CC1([N+](=O)[O-])C3,i,i,i,-1.18,i,i,.,.,.

# Assay outcomes: PubChem BioAssay, Johns Hopkins Ion Channel Center
